One data set has as its system Vero. Put plainly: Cytotoxicity against African green monkey Vero cells assessed as reduction in cell viability measured after 48 hrs by MTT assay. Format: cell-based. The note with it: Chlorocebus sabaeus. The procedure, abridged: (§1)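 Cytotoxicity on Vero or HepG2 cells by MTT assay, run as previously reported.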
The target in data set [1] is T1, Amine oxidase [flavin-containing] A (Homo sapiens, UniProt P21397).
T1 sequence (P21397 whole entry): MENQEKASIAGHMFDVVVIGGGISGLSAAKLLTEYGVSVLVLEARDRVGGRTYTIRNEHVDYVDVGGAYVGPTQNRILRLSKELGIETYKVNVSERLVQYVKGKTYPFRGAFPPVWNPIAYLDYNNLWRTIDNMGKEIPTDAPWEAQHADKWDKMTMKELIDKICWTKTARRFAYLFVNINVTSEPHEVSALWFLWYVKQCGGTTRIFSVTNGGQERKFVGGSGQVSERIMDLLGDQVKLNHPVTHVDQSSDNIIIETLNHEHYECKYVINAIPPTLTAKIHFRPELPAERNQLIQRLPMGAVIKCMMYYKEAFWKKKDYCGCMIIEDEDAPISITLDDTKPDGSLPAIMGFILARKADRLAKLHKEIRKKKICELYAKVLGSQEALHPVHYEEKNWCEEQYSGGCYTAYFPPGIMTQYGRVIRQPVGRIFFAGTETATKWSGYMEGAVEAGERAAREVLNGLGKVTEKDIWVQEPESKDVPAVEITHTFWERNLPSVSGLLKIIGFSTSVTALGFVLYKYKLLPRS
Put plainly: Inhibition of recombinant human MAOA expressed in baculovirus infected insect cells using kynuramine as substrate measured after 20 mins by LC-MS/MS analysis. The procedure, abridged:
(§2)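 Recombinant human MAO-A or MAO-B (50 μg/mL) in 100 mM potassium phosphate pH 7.4 with 5 mM MgCl2. Kynuramine substrate at 50 μM (MAO-A) or 25 μM (MAO-B). […] 4-Hydroxyquinoline formation measured by LC-MS/MS versus vehicle; IC50 derived.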

Data set [2] addresses T2, Amine oxidase [flavin-containing] B (Homo sapiens, UniProt P27338).
T2 sequence (P27338 whole entry): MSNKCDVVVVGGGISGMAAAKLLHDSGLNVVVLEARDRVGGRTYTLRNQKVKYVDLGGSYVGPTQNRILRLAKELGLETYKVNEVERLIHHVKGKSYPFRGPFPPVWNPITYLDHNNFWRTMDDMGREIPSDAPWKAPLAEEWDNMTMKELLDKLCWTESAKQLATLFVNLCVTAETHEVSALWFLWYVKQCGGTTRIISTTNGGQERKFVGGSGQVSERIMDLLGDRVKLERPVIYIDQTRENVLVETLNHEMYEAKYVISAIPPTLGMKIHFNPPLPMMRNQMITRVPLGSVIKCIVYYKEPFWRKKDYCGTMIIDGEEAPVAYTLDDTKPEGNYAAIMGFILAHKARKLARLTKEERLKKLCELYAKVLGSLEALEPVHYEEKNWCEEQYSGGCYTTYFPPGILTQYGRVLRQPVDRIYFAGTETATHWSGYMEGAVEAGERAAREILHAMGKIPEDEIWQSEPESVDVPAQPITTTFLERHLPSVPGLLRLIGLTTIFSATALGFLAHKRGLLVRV
Nature of the data set: Inhibition of recombinant human MAOB expressed in baculovirus infected insect cells using kynuramine as substrate measured after 20 mins by LC-MS/MS analysis. The procedure, abridged:
as §2

The nature of data set [3]: Stability in CD-1 mouse liver microsome assessed as parent compound remaining at 1 uM measured after 30 mins in presence of NADPH by LC-MS/MS analysis. Conditions: liver microsomes, read-out: Stabilty. Format: ADME. The gist of the method: (§3)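 Liver microsomes (male CD-1 mouse or pooled human), 1 mg/mL protein, compound 1 µM, 37°C with shaking. Started with 1 mM NADPH or run without cofactor. Quenched with ice-cold ACN/MeOH containing internal standard. Parent quantified by LC-MS/MS; 30 min concentration normalised to time zero.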

The subject of another data set is HepG2. Nature of the data set: Cytotoxicity against human HepG2 cells assessed as reduction in cell viability measured after 48 hrs by MTT assay. Conditions: HepG2, 48 h. The class given is cell-based. The gist of the method: as §1
Background: Tetrazolium dyes change colour on reduction, which living cells bring about.

The subject of data set [4] is Mycobacterium tuberculosis. Nature of the data set: Antitubercular activity against Mycobacterium tuberculosis H37Rv incubated for 7 days by microplate alamar blue assay. Format: functional. The note with it: Mycobacterium tuberculosis, H37Rv, 168 h, time 7 day; read-out: MIC. The procedure, abridged:
(§4)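 MIC determined by microplate alamar blue assay (MABA) following a published protocol.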

Data set [5] concerns Mycobacterium tuberculosis. Nature of the data set: Antitubercular activity against Mycobacterium tuberculosis isolate 12525 incubated for 7 days by microplate alamar blue assay. Conditions: isolate 12525, 168 h, time 7 day. The class given is functional. The gist of the method:
as §4
On the technique in general: Alamar Blue is a resazurin reagent that responds to reducing activity.

The nature of data set [6]: Stability in CD-1 mouse liver microsome at 1 uM measured after 30 mins in absence of NADPH by LC-MS/MS analysis. Conditions: microsomes, 0.5 h. Format: ADME. The gist of the method: as §3
(In general: Liver microsomes are vesicles of endoplasmic reticulum, rich in cytochrome P450 enzymes.)

Data set [7] can be described thus: Inhibition of mitochondrial protein synthesis in rat H9c2 cells measured after 5 days by ELISA. Format: cell-based. The note with it: H9c2, 120 h. The gist of the method: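 H9C2 cells in DMEM with 10% FBS, seeded 1500/well. After 18 h, compound added at final 0.03–200 μM (3-fold series), then 5 days at 37 °C, 5% CO2; 0.5% DMSO negative control. MPS inhibition read by MitoBiogenesis In-Cell ELISA; IC50 calculated.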

In data set [8] the test system is Mycobacterium tuberculosis. Put plainly: Antitubercular activity against Mycobacterium tuberculosis H37Rv infected in Balb/c mouse assessed as reduction in lung bacterial burden at 25 to 100 mg/kg/day, po administered via gavage 5 times per week for 3 weeks starting from 10 days post-infection and measured 24 hrs post last dose. The note with it: dose mg/kg/day 25-100, time 22.0 day. The class given is functional, organism-based. The procedure, abridged:
(§5)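 Female SPF BALB/c mice, 6 per group, aerosol-infected with M. tuberculosis H37Rv to deposit 50-100 bacilli per lung. Compound suspended in 0.5% CMC, given by oral gavage from day 10 post-infection, 5 times per week for 3 weeks; controls got 0.5% CMC. Lungs harvested the day after the last dose, homogenised, diluted in HBSS, plated on 7H11 agar in duplicate, incubated 3 weeks at 37 °C. Result expressed as mean log10 CFU; t-test versus control.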

Data set [9] concerns Mycobacterium tuberculosis. Put plainly: Antitubercular activity against Mycobacterium tuberculosis H37Rv infected in Balb/c mouse assessed as lung bacterial burden by measuring colony forming unit at 25 mg/kg/day, po administered via gavage 5 times per week for 3 weeks starting from 10 days post-infection and measured 24 hrs post last dose (reference value: 7.102 +/- 0.152 log10CFU). The class given is functional. Conditions: time 22 day. The gist of the method:
as §5

Data set [10] is described as follows: Toxicity in Mycobacterium tuberculosis H37Rv infected Balb/c mouse assessed as change in body weight at 25 mg/kg/day, po administered via gavage 5 times per week for 3 weeks starting from 10 days post-infection (reference value: 21.29 +/- 0.84 g). The class given is organism-based. Conditions: in vivo, 504 h, time 21 day.
The nature of data set [11]: Toxicity in Mycobacterium tuberculosis H37Rv infected Balb/c mouse assessed as change in body weight at 100 mg/kg/day, po administered via gavage 5 times per week for 3 weeks starting from 10 days post-infection (reference value: 21.29 +/- 0.84 g). The class given is organism-based. The note with it: in vivo, 504 h, time 21 day.
Data set [12] has as its system Mycobacterium tuberculosis. Put plainly: Antitubercular activity against Mycobacterium tuberculosis H37Rv infected in Balb/c mouse assessed as lung bacterial burden by measuring colony forming unit at 100 mg/kg/day, po administered via gavage 5 times per week for 3 weeks starting from 10 days post-infection and measured 24 hrs post last dose (reference value: 7.102 +/- 0.152 log10CFU). Format: functional. Conditions: time 22 day. The gist of the method: as §5

In data set [13] the test system is Mycobacterium tuberculosis. Nature of the data set: Antitubercular activity against Mycobacterium tuberculosis H37Rv infected in Balb/c mouse assessed as reduction in lung bacterial burden at 50 to 100 mg/kg/day, po administered via gavage 5 times per week for 3 weeks starting from 10 days post-infection and measured 24 hrs post last dose. Format: functional, organism-based. Conditions: dose mg/kg/day 50-100, time 22.0 day. The procedure, abridged:
as §5

≈ marks a conversion by molar mass, not a printed value. Calls of active or inactive are those of the source. No cut-off for these calls is given here. Where only a bound is given, the exact number is not on record here.

Broadly, the IC50 is the midpoint of a concentration-inhibition curve. As usually defined, the MIC is the lowest concentration found to suppress growth.

As to `CC(=O)NC[C@H]1CN(c2ccc(N3CCSCC3)c(F)c2)C(=O)O1` [SUTEZOLID], the IC50 is greater than 64 µg/mL in the data set on Vero; 13 µM in data set [1]; 0.7 µM in [2]; greater than 64 µg/mL with HepG2; 8.17 µM in [7]. Moreover, in [3], the remaining at 0.5 h, 1 µM was determined as 54.8%. The figures for the MIC in data set [4] and in [5] were 0.1 µg/mL (≈ 0.283 µM) and 0.06 µg/mL (≈ 0.17 µM), respectively. Also, the Stabilty result in [6] is recorded as “Stable”.
Regarding `CC(=O)NC[C@@H]1OC(=O)N2c3cc(F)c(N4CCSCC4)cc3OC[C@@H]12`, the result in [8] was Active.
Regarding `NNC(=O)c1ccncc1` [ISONIAZID], the minimal inhibitory concentration (MIC) is 0.03 µg/mL (≈ 0.219 µM) in data set [4] and greater than 10 µg/mL in [5]. The Activity is given as 1.929 log10CFU in data set [9] and 21.3 g in data set [10].
Regarding `CC(=O)NC[C@H]1CN(c2ccc(N3CCOCC3)c(F)c2)C(=O)O1` [LINEZOLID], the Activity is 20.83 g in data set [11] and 4.136 log10CFU in data set [12]. Besides, the remaining at 0.5 h, 1 µM in data set [3] came to 111%. Moreover, the MIC in data set [4] stood at 0.32 µg/mL (≈ 0.949 µM); in data set [5] it was 0.23 µg/mL (≈ 0.682 µM). The Stabilty entry in data set [6] was “Stable”. In [13], the result was Active. The compound further came in with an IC50 in data set [7] of 7.98 µM.

(Values after ChEMBL document CHEMBL4725282, “Discovery of a Conformationally Constrained Oxazolidinone with Improved Safety and Efficacy Profiles for the Treatment of Multidrug-Resistant Tuberculosis” (J Med Chem, 2020).)
